# Laboratory results from ChEMBL document CHEMBL2331435, “Structure-activity relationship study of vitamin k derivatives yields highly potent neuroprotective agents” (J Med Chem, 2013).
# Calls of active or inactive are those of the source. The calls are words filed in the database; no cut-off is given here.
# System: not listed separately
# Test: Therapeutic index, ratio of cytotoxic TC50 for mouse HT22 cells to neuroprotective PD50 for mouse HT22 cells
# Type: cell-based, HT-22
# Settings: read-out: TI
row,SMILES,selectivity ratio
1,O=C1C=C(Nc2ccccc2)C(=O)c2ccccc21,109
2,O=C1C=C(NCc2ccc(Cl)c(Cl)c2)C(=O)c2ccccc21,> 2170
3,CN(C)C1=CC(=O)c2ccccc2C1=O,> 407
4,O=C1C=C(NCc2ccc(Cl)cc2)C(=O)c2ccccc21,> 1700
5,CCCNC1=CC(=O)c2ccccc2C1=O,91
6,O=C1C=C(NCc2cccc(C(F)(F)F)c2)C(=O)c2ccccc21,> 2220
7,NC1=CC(=O)c2ccccc2C1=O,803
8,CCNC1=CC(=O)c2ccccc2C1=O,106
9,CC(C)NC1=CC(=O)c2ccccc2C1=O,27
10,CNC1=CC(=O)c2ccccc2C1=O,74
11,O=C1C=C(NCC2CCCCC2)C(=O)c2ccccc21,> 1850
12,O=C(O)C1=CC(=O)c2ccccc2C1=O,140

# System: Radical scavenging activity
# Test: Antioxidant activity assessed as DPPH free radical scavenging activity at 20 uM
# Type: functional
# Settings: not given
# Summary of the method: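 Test agents at 20 μM final, added to 100 μM DPPH in methanol; absorbance at 517 nm monitored immediately for 10 min. Trolox and ascorbic acid served as positive controls, and the rate of absorbance loss was taken as antioxidant potency.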
row,SMILES,Activity
1,O=C1O[C@H]([C@@H](O)CO)C(O)=C1O,Active
2,Cc1c(C)c2c(c(C)c1O)CCC(C)(C(=O)O)O2 (stereo not drawn),Active

# System: HT-22
# Test: Antioxidant activity in mouse HT22 cells assessed as prevention of glutamate-induced GSH depletion at 5 uM
# Type: functional, cell-based
# Settings: not given
# Summary of the method: (§1)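 HT22 cells were exposed to 10 mM glutamate plus compound (DMSO stock) for 8 h. Total glutathione (reduced plus oxidized) in the supernatant of the cell homogenate was measured with a glutathione reductase enzymatic recycling kit. GSH reacts with DTNB to give TNB, read at 405 nm.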
row,SMILES,Activity
1,COC1=C(OC)C(=O)C(CCCCCCCCCCO)=C(C)C1=O,inactive

# System: HT-22
# Test: Neuroprotective activity in mouse HT22 cells assessed as prevention from tBuOOH-induced oxidative cell death after 3 hrs by MTS assay
# Type: functional, cell-based
# Settings: not given
# Summary of the method: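 HT22 cells were seeded at 5.0 × 10^3 per well and cultured overnight, then exposed to 50 μM t-BuOOH (final) plus compound for 3 h. Medium was removed, cells were washed with HBSS and returned to normal medium. MTS was added 24 h after initial treatment, absorbance was read at 490 nm after 2 h, and viability was expressed as percent of untreated cells.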
row,SMILES,Activity
1,Cc1c(C)c2c(c(C)c1O)CCC(C)(C(=O)O)O2 (stereo not drawn),inactive
2,COC1=C(OC)C(=O)C(C/C=C(\C)CC/C=C(\C)CC/C=C(\C)CC/C=C(\C)CC/C=C(\C)CC/C=C(\C)CC/C=C(\C)CC/C=C(\C)CC/C=C(\C)CCC=C(C)C)=C(C)C1=O,inactive

# System: HT-22
# Test: Antioxidant activity in mouse HT22 cells assessed as prevention of glutamate-induced GSH depletion at 50 uM
# Type: functional, cell-based
# Settings: not given
# Summary of the method: as §1
row,SMILES,Activity
1,CN1C(=O)C(Cc2c[nH]c3ccccc23)NC1=S (stereo not drawn),inactive

# System: not listed separately
# Test: Neurotoxicity in mouse HT22 cells assessed as cell viability after 24 hrs by MTS assay
# Type: toxicity, cell-based, HT-22
# Settings: read-out: TC50
# Summary of the method: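 HT22 cells were seeded at 5.0 × 10^3 per well, cultured overnight, and treated with a range of compound concentrations without glutamate for 24 h. MTS was added for 2 h and absorbance read at 490 nm. Viability was expressed as percent of untreated cells, and TC50 was fit from titration curves (7- or 12-point, n = 3–4).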
row,SMILES,CC50 at 24 h
1,O=C1C=C(Nc2ccccc2)C(=O)c2ccccc21,7 µM
2,O=C1C=C(NCc2ccc(Cl)c(Cl)c2)C(=O)c2ccccc21,> 100 µM
3,CN(C)C1=CC(=O)c2ccccc2C1=O,> 100 µM
4,O=C1C=C(NCc2ccc(Cl)cc2)C(=O)c2ccccc21,> 100 µM
5,CCCNC1=CC(=O)c2ccccc2C1=O,30 µM
6,O=C1C=C(NCc2cccc(C(F)(F)F)c2)C(=O)c2ccccc21,> 100 µM
7,NC1=CC(=O)c2ccccc2C1=O,49 µM
8,CCNC1=CC(=O)c2ccccc2C1=O,81 µM
9,CC(C)NC1=CC(=O)c2ccccc2C1=O,46 µM
10,CNC1=CC(=O)c2ccccc2C1=O,> 100 µM
11,O=C1C=C(NCC2CCCCC2)C(=O)c2ccccc21,> 100 µM
12,O=C(O)C1=CC(=O)c2ccccc2C1=O,> 100 µM

# System: HT-22
# Test: Antioxidant activity in mouse HT22 cells assessed as prevention of glutamate-induced GSH depletion at 25 uM
# Type: functional, cell-based
# Settings: not given
# Summary of the method: as §1
row,SMILES,Activity
1,Cc1c(C)c2c(c(C)c1O)CCC(C)(C(=O)O)O2 (stereo not drawn),inactive

# System: HT-22
# Test: Neuroprotective activity in mouse HT22 cells assessed as prevention from glutamate-induced oxidative cell death by MTS assay
# Type: functional
# Settings: not given
# Summary of the method: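 HT22 cells grown in high-glucose DMEM with 10% FBS and antibiotic-antimycotic at 37°C, 5% CO2. Seeded at 5.0 × 10^3 cells/well overnight, then given 10 mM glutamate (final) plus compound from DMSO stock. MTS added 24 h after treatment, 2 h at 37°C, A490 read. Viability taken as % of untreated cells. PC50 from 12-point titrations; experiments repeated at least four times.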
row,SMILES,PD50
1,O=C1C=C(Nc2ccccc2)C(=O)c2ccccc21,64 nM
2,O=C1C=C(NCc2ccc(Cl)c(Cl)c2)C(=O)c2ccccc21,46 nM
3,CN(C)C1=CC(=O)c2ccccc2C1=O,246 nM
4,O=C1C=C(NCc2ccc(Cl)cc2)C(=O)c2ccccc21,59 nM
5,O=C1C=C(NCc2cccc(C(F)(F)F)c2)C(=O)c2ccccc21,45 nM
6,NC1=CC(=O)c2ccccc2C1=O,61 nM
7,O=C1C=C(NCC2CCCCC2)C(=O)c2ccccc21,54 nM
